# Measurements published in ChEMBL document CHEMBL3608245, “Boronic acid-containing aminopyridine- and aminopyrimidinecarboxamide CXCR1/2 antagonists: Optimization of aqueous solubility and oral bioavailability” (Bioorg Med Chem Lett, 2015).
# Active and inactive are the calls of the source. No cut-off for these calls is given here.
# Tests used:
# [1] = target: T1, C-X-C chemokine receptor type 1 (Homo sapiens, UniProt P25024); experiment: Antagonist activity at CXCR1 (unknown origin) transfected in RBL cells assessed as inhibition of IL-8-mediated intracellular calcium release preincubated for 30 mins followed by IL-8 addition by FLUO-4AM-based fluorescent microplate reader analysis; format: functional, cell-based
# T1 sequence (P25024 whole entry): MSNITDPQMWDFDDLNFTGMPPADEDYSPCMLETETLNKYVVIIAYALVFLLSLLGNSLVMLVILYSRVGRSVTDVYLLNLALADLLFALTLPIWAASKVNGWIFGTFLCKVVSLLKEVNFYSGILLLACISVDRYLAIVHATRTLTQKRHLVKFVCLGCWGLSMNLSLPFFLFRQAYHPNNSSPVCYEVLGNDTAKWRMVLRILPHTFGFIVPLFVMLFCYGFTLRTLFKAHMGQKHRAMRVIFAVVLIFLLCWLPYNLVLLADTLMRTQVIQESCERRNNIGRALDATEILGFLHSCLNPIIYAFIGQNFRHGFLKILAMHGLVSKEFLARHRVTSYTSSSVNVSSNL
# Procedure, shortened: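 RBL cells stably expressing CXCR1 were preincubated 30 min with compound, then stimulated with IL8. Intracellular calcium release read by FLUO-4AM fluorescence on a microplate reader. IC50 from triplicate experiments, mean ± SE.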
# [2] = target: T2, C-X-C chemokine receptor type 2 (Homo sapiens, UniProt P25025); experiment: Antagonist activity at CXCR2 (unknown origin) transfected in RBL cells assessed as inhibition of IL-8-mediated intracellular calcium release preincubated for 30 mins followed by IL-8 addition by FLUO-4AM-based fluorescent microplate reader analysis; format: functional, cell-based
# T2 sequence (P25025 whole entry): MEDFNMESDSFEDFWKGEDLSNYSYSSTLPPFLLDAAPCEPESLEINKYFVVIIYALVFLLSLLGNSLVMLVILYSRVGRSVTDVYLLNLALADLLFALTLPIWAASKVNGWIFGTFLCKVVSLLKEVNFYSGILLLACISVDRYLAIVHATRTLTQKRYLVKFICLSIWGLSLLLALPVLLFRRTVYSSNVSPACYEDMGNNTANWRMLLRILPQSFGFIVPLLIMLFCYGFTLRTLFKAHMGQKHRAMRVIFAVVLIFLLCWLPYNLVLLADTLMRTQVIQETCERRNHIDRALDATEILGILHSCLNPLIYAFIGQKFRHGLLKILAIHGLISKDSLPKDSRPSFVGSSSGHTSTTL
# [3] = target: T3, Interleukin-8 receptors, CXCR1/CXCR2 (Homo sapiens, UniProt P25025+P25024); experiment: Antagonist activity at CXCR1/CXCR2 in isolated human PMN assessed as inhibition of IL-8-mediated intracellular calcium flux; format: functional, cell-based
# T3 sequence (P25025 whole entry): T2 sequence (P25025 whole entry)
# T3 sequence (P25024 whole entry): T1 sequence (P25024 whole entry)
# Procedure, shortened: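 Isolated human neutrophils (PMNs); inhibition of calcium flux with IL8 as agonist; IC50 reported as mean ± SE from triplicate experiments.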
# [4] = Metabolic stability in human plasma assessed as compound remaining at 1 uM measured at 1 hr by LC-MS/MS analysis; format: ADME, cell-free; conditions: read-out: Stability
# Procedure, shortened: (§1)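 Compound at 1 µM was incubated in human plasma at 37°C for up to 24 h. Samples were taken at 0, 1, 4 and 24 h and analysed by LC-MS/MS, with results reported as % remaining.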
# [5] = Metabolic stability in human plasma assessed as compound remaining at 1 uM measured at 24 hrs by LC-MS/MS analysis; format: ADME, cell-free; conditions: read-out: Stability; procedure, shortened: as §1
# [6] = tested on: Plasma; experiment: Metabolic stability in rat plasma; format: ADME, cell-free
# [7] = Oral bioavailability in rat at 1 mg/kg by LC-MS/MS analysis; format: ADME, organism-based; conditions: in vivo
# Procedure, shortened: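 Rats were dosed at 1 mg/kg both intravenously (vehicle dimethylacetamide/PEG400/0.9% saline 40:40:20) and by oral gavage (vehicle 0.1 N HCl or Labrasol, depending on compound). Plasma levels were measured by LC-MS/MS against a calibration curve of compound spiked into rat plasma, run alongside the samples. Oral and IV AUC are reported in μmol·hr/L.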
# [8] = Solubility of the compound in 0.1 N HCl; format: physicochemical; conditions: buffer
# [9] = tested on: Rattus norvegicus; experiment: Antiinflammatory activity in Sprague-Dawley rat ozone model of pulmonary inflammation assessed as reduction in neutrophil influx at 1 mg/kg, iv after 24 hrs by Wright-Giemsa staining assay; format: functional, organism-based
# Procedure, shortened: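 Sprague-Dawley rats, n = 4 per cohort, received a single iv dose at t = 0 in DMA/PEG400/0.9% saline (40:40:20). Vehicle groups were kept in air (negative) or 1 ppm ozone (positive), and treated groups in ozone, each for 4 h. At 24 h the rats were sacrificed and BALF was collected. Cells were spun down, Wright-Giemsa stained and neutrophils counted.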
# [10] = Metabolic stability in human plasma assessed as compound remaining at 1 uM measured at 4 hrs by LC-MS/MS analysis; format: ADME, cell-free; conditions: read-out: Stability; procedure, shortened: as §1
# [11] = tested on: Rattus norvegicus; experiment: AUC in rat at 1 mg/kg, iv by LC-MS/MS analysis; format: ADME, organism-based; conditions: in vivo
# Procedure, shortened: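 Rats dosed intravenously at 1 mg/kg in DPS vehicle (dimethylacetamide/PEG400/0.9% saline 40:40:20). Plasma concentrations measured by LC-MS/MS against a calibration curve of test compound spiked in rat plasma, run alongside the samples; AUC given in μmol·hr/L.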
# [12] = tested on: Rattus norvegicus; experiment: AUC in rat at 1 mg/kg, po by LC-MS/MS analysis; format: ADME, organism-based; conditions: in vivo
Structure (SMILES),IC50 [1] [nM],IC50 [2] [nM],further results
O=C(Nc1ccc(F)cc1)c1cnc(N(Cc2ccc(B(O)O)cn2)Cc2ccco2)nc1,444,655,–
CN(Cc1ccccc1B(O)O)c1ccc(C(=O)Nc2ccc(F)cc2)cn1,> 5000,> 5000,–
O=C(Nc1ccc(F)cc1)c1ccc(NCc2cccc(B(O)O)c2)nc1,611,733,–
O=C(O)CN(Cc1ccc(B(O)O)cn1)c1ncc(C(=O)Nc2ccc(F)cc2)cn1,> 5000,> 5000,–
O=C(Nc1ccc(F)cc1)c1ccc(N(Cc2ccc(B(O)O)cn2)Cc2ccco2)nc1,3.3,21,–
O=C(Nc1ccc(F)cc1)c1cnc(N(Cc2ccccc2)Cc2ccc(B(O)O)cn2)nc1,7,4,"IC50 [3]: 185 nM; remaining at 1 h, 1 µM [4]: 90%; remaining at 24 h, 1 µM [5]: 62%; Stability [6]: Stable; bioavailability [7]: 24%; solubility [8]: 500 µg/mL; Activity [9]: Active; remaining at 4 h, 1 µM [10]: 71%; AUC [11]: 4.37 µM·h; AUC [12]: 1.15 µM·h"
NCCN(Cc1ccc(B(O)O)cn1)c1ncc(C(=O)Nc2ccc(F)cc2)cn1,> 5000,> 5000,–
O=C(Nc1ccc(F)cc1)c1ccc(NCc2ccc(B(O)O)cc2)nc1,4300,2200,–
CN(Cc1cccc(B(O)O)c1)c1ncc(C(=O)Nc2ccc(F)cc2)cn1,2500,2500,–
O=C(Nc1ccc(F)cc1)c1cnc(NCc2cccc(B(O)O)c2)nc1,1340,918,–
CN(Cc1ccc(B(O)O)cn1)c1ccc(C(=O)Nc2ccc(F)cc2)cn1,1700,81,–
O=C(Nc1ccc(F)cc1)c1cnc(NCc2ccc(B(O)O)cc2)nc1,1700,2600,–
CN(Cc1ccc(B(O)O)cn1)c1ncc(C(=O)Nc2ccc(F)cc2)cn1,1700,933,–
O=C(Nc1ccc(F)cc1)c1ccc(NCc2ccccc2B(O)O)nc1,> 5000,> 5000,–
O=C(Nc1ccc(F)cc1)c1ccc(SCc2cc(OC(F)(F)F)ccc2B(O)O)nc1,–,–,"remaining at 1 h, 1 µM [4]: 62%; remaining at 24 h, 1 µM [5]: 2%; Stability [6]: Stable; solubility [8]: Insoluble; Activity [9]: Active; remaining at 4 h, 1 µM [10]: 34%; AUC ([12]; BLD = below limit of detection): BLD"
CN(Cc1ccc(B(O)O)cc1)c1ncc(C(=O)Nc2ccc(F)cc2)cn1,681,121,–
CN(Cc1cccc(B(O)O)c1)c1ccc(C(=O)Nc2ccc(F)cc2)cn1,4100,410,–
O=C(Nc1ccc(F)cc1)c1cnc(N(Cc2ccccn2)Cc2ccc(B(O)O)cn2)nc1,2050,4310,–
O=C(Nc1ccc(F)cc1)c1ccc(N(Cc2ccc(B(O)O)cn2)CC2CCOCC2)nc1,> 5000,2300,–
O=C(Nc1ccc(F)cc1)c1ccc(N(Cc2ccccc2)Cc2ccc(B(O)O)cn2)nc1,326,298,–
CN(Cc1ccccc1B(O)O)c1ncc(C(=O)Nc2ccc(F)cc2)cn1,> 5000,> 5000,–
O=C(Nc1ccc(F)cc1)c1ccc(N(Cc2ccccn2)Cc2ccc(B(O)O)cn2)nc1,> 5000,4850,–
CN(Cc1ccc(B(O)O)cc1)c1ccc(C(=O)Nc2ccc(F)cc2)cn1,1400,1100,–
